# From ChEMBL document CHEMBL1134486, “Synthesis and biological evaluation of purine-containing butenolides” (J Med Chem, 2001)
# B1: Adenosine deaminase (Bos taurus), P56658 (protein)
# chain: MAQTPAFNKPKVELHVHLDGAIKPETILYYGRKRGIALPADTPEELQNIIGMDKPLSLPEFLAKFDYYMPAIAGCREAVKRIAYEFVEMKAKDGVVYVEVRYSPHLLANSKVEPIPWNQAEGDLTPDEVVSLVNQGLQEGERDFGVKVRSILCCMRHQPSWSSEVVELCKKYREQTVVAIDLAGDETIEGSSLFPGHVKAYAEAVKSGVHRTVHAGEVGSANVVKEAVDTLKTERLGHGYHTLEDATLYNRLRQENMHFEVCPWSSYLTGAWKPDTEHPVVRFKNDQVNYSLNTDDPLIFKSTLDTDYQMTKNEMGFTEEEFKRLNINAAKSSFLPEDEKKELLDLLYKAYGMPSPASAEQCL
# Experiments:
# [1] = compound: COC1=C(OC)C(O)(CCn2cnc3c(N)ncnc32)OC1=O; assay: (§1) Rate of deamination in the presence of calf mucosal adenosine deaminase (ADA)
# Method in brief: (§2)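 Deamination rates followed with calf mucosal ADA (EC 3.5.4.4) in buffer solutions; Km and Vmax relative to adenosine as substrate; inhibition (Ki) assessed with adenosine as substrate.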
# [2] = compound: COC1=C(OC)/C(=C/Cn2cnc3c(N)ncnc32)OC1=O; assay: as §1; method in brief: as §2
protein,measurement,setting,value
B1,Km,[1],> 800 µM
same,Km,[2],266 µM
